Bioassay records as filed in PubChem.
In the library only some 3% were active in any assay of this set; here they are far more common.
Tn7 DDE FP: inhibitors of Tn7 peptide binding to fibrin DD(E), primary screen, biochemical, fluorescence polarization, human fibrin, Tn7 probe; Fibrinogen beta chain (Homo sapiens), P02675; FP displacement of FITC-Tn7 peptide from fibrin DD(E); 0% = median of compound wells per plate; inhibition, % at 8.3 µM; 0.13% of 370,000 active; AID 720508, 2013;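 active = inhibition above the mean of compounds falling within the control limits plus 3 SD of them, cut at about 14% in these data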;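 note: 0% = plate median of compound wells and 100% = 10 µM Aha-Tn7 peptide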
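Test system – human fibrin DD(E) · Times – 10 min preincubation, 3 h with tracer, room temperature · Detection – fluorescence polarization of the labelled Tn7 tracer · Measure – percent inhibition normalized to high-control wells · Benchmarks – high control wells with 10 µM unlabelled Aha-Tn7 peptide (full inhibition) · Repeats – singlicate testing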
PLCb3 inh: human PLC-beta3 inhibitors, primary screen, biochemical, fluorescence. 1-phosphatidylinositol 4,5-bisphosphate phosphodiesterase beta-3 (Homo sapiens), Q01970. Purified PLC-beta3, fluorogenic substrate. inhibition, % at 12.2 µM. 0.18% of 370,000 active; in the data active = inhibition above about 11%;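 note: 0% = median of compound wells on plate and 100% = full blocker control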
KLK7 zymogen act: proKLK7 zymogen activators, primary screen, biochemical, fluorescence intensity | purified proKLK7, EDANS-DABCYL substrate fluorescence; 100% is mature enzyme control, 0% vehicle | activation, % at 7 µM | AID 652039, 2013 | Kallikrein-7 (Homo sapiens), P49862 | 0.9% of 370,000 active;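 active = activation above the mean of all tested compounds plus 3 SD, computed per campaign excluding outliers beyond control limits, cut at about 13% in these data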
Target sequence (P49862 whole entry, looked up): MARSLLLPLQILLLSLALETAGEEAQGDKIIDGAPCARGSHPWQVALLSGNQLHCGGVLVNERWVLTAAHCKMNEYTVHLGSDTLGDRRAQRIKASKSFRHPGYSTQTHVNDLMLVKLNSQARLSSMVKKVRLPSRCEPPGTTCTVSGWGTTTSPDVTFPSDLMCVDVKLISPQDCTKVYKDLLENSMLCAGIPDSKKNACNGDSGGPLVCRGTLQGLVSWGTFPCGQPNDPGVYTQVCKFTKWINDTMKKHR
PLCg1 inh: PLC-gamma1 enzyme inhibitors, primary screen, biochemical, fluorescence, purified enzyme | 1-phosphatidylinositol 4,5-bisphosphate phosphodiesterase gamma-1 (Homo sapiens), P19174 | fluorogenic substrate | inhibition, % at 12.2 µM | 0.84% of 370,000 active | AID 720700, 2013; in the data active = inhibition above about 9.5%
DDE Tn6 FP inh: inhibitors of Tn6 peptide binding to fibrin DD(E), primary screen, biochemical, fluorescence polarization, human fibrin, Tn6 probe | 0.21% of 370,000 active | inhibition, % at 8.3 µM | Fibrin DD(E) TRITC-Tn6 fluorescence polarization displacement;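 active = inhibition above a per-campaign cutoff: mean of compounds within control limits plus 3 SD, cut at about 15% in these data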;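 note: 0% = median of all compound wells on the plate and 100% = blocking peptide control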
CendR NRP1 mod: modulators of CendR peptide binding to NRP-1, primary screen, biochemical, fluorescence polarization, uHTS. Neuropilin-1 (Homo sapiens), O14786. 0.85% of 360,000 active. FAM-RPARPAR peptide binding to NRP-1. inhibition, % at 25 µM;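 active = inhibition or corrected inhibition above about 18%, plus a signal ratio from 0.5 to 1.5, limit read from the data, passing the limit was not always enough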
DDE Tn6 FP ctr: counter-screen for inhibitors of Tn6 peptide binding to fibrin DD(E); shares compounds with DDE Tn6 FP inh; TRITC-Tn6 fluorescence polarization displacement; 0% = median of compound wells, not DMSO; inhibition, % at 8.3 µM; 2% of 680 active; AID 720621;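 active = inhibition above the mean of test compounds lying between the control limits plus 3 SD of those, cut at about 14% in these data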;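 note: 0% = median of compound wells and 100% = wells with Aha-Tn7 blocking peptide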
DDE Tn6 confirm: inhibitors of Tn6 peptide binding to fibrin DD(E), confirmation, biochemical, fluorescence polarization, human fibrin, Tn6 probe; 10% of 680 active; shares compounds with DDE Tn6 FP inh; FP displacement of TRITC-Tn6 peptide from DD(E); 0% = per-plate median of test wells; inhibition, % at 8.3 µM;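 active = inhibition above the mean of compounds lying within the control limits plus 3 SD, cut at about 16% in these data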;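 note: 100% = high control wells holding a competing inhibitor peptide at 10 µM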
* = called active by the depositor; · = not tested or not shown.

SMILES	Tn7 DDE FP	PLCb3 inh	KLK7 zymogen act	PLCg1 inh	DDE Tn6 FP inh	CendR NRP1 mod	DDE Tn6 FP ctr	DDE Tn6 confirm
CCCCNS(=O)(=O)/C=C/c1ccc(OC)cc1CNC(=O)OC(C)(C)C	-2	-6	0	-5	-2	·	·	·
CNC(=O)COC(=O)/C=C/c1ccc(F)cc1	-1	-6	0	0	5	5	·	·
O=C(COC(=O)c1cc(-c2cccc3ccccc23)nc2ccccc12)NC1CCS(=O)(=O)C1 (configuration not stated)	-5	-203	3	-144	30*	-18	6	20*
CCCCN(C(=O)c1ccc(Cl)c(S(=O)(=O)N2CCOCC2)c1)c1c(N)n(CCC)c(=O)[nH]c1=O	2	-2	0	1	17*	-3	0	0
CCN(CC)c1ccc(N=C2C=CC(=O)C=C2NC(C)=O)cc1	-5	-15	1	-4	20*	5	4	54*
CC(C)N(C(=O)[C@H]1C[C@H](CC(=O)NCCCn2ccnc2)C(=O)N2CCc3c([nH]c4cc(-c5ccco5)ccc34)[C@]12C)C(C)C	0	-96	6	-73	-4	0	·	·
CC1(C(=O)NS(=O)(=O)c2cccs2)CCN1C(=O)CCc1ccc(Cl)cc1Cl (configuration not stated)	3	0	0	-4	17*	-6	5	4
COc1ccc(Cl)c(Cn2c(NCCCO)nc3c2c(=O)n(C)c(=O)n3C)c1	2	1	-1	-1	17*	12	-4	-4
O=C(Nc1ccc(Cl)cc1)c1csc(-c2ccccc2)n1	6	-6	-1	-4	28*	-3	10	26*
COc1ccc(NC(=O)CSCC(=O)Nc2sccc2C#N)cc1	6	-14	0	-8	16*	-49	1	6
COC(=O)[C@]12C[C@H](CC(=O)N3CCN(C(=O)c4ccco4)CC3)C(=O)N(Cc3cccc4ccccc34)C1=C[C@H](C(C)C)O[C@@H]2C1CC1	8	3	0	1	12	·	·	·
CC1(C(=O)NS(=O)(=O)c2ccc(Cl)cc2)CCN1C(=O)CCc1ccc(Cl)cc1Cl (configuration not stated)	-1	-9	0	-4	6	12	·	·
C=Cc1ccc(C(=O)Nc2nnc(-c3cccnc3)s2)cc1	1	-5	0	-5	6	·	·	·
COc1ccc(NC(=O)Cn2cnc3c(cnn3-c3ccc(C)c(C)c3)c2=O)c(OC)c1	2	-2	0	1	16*	0	6	-8
COc1cccc(N2CCN(CC(=O)NCc3cccc(OC)c3OC)CC2)c1	4	-6	0	3	-3	·	·	·
CC1CCC2(CCC(=O)N2C[C@@H](O)c2ccccc2)CC1 (some centres not stated)	-3	1	·	0	0	·	·	·
Cc1cc(Br)cn2c(Cc3ccsc3)c(-c3cccc(Cl)c3)nc12	-1	-9	0	1	18*	-6	11	6
O=C(CCc1nc(-c2ccccc2F)no1)NCCc1ccccc1F	-1	-2	-1	0	1	·	·	·
